Legend:
Type in all cases: functional
CAKI-1 = test: Cytotoxicity against human Caki1 cells assessed as cell growth at 10 uM after 48 hrs by SRB assay relative to control; settings: CAKI-1, 48 h, read-out: Activity
In short: (§1)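 NCI primary screen of about 60 human tumour lines. Cells inoculated and preincubated, then a single test concentration added and cultures incubated 48 h. Result given as percent growth (G%) of treated versus untreated control cells.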

SNB-19 = test: Cytotoxicity against human SNB19 cells assessed as cell growth at 10 uM after 48 hrs by SRB assay relative to control; settings: SNB-19, 48 h, read-out: Activity
HOP-62 = test: Cytotoxicity against human HOP62 cells assessed as cell growth at 10 uM after 48 hrs by SRB assay relative to control; settings: HOP-62, 48 h, read-out: Activity; in short: as §1
COLO 205 = test: Cytotoxicity against human COLO205 cells assessed as cell growth at 10 uM after 48 hrs by SRB assay relative to control; settings: COLO 205, 48 h, read-out: Activity; in short: as §1
M14 = test: Cytotoxicity against human M14 cells assessed as cell growth at 10 uM after 48 hrs by SRB assay relative to control; settings: M14, 48 h, read-out: Activity; in short: as §1
BT-549 = test: Cytotoxicity against human BT549 cells assessed as cell growth at 10 uM after 48 hrs by SRB assay relative to control; settings: BT-549, 48 h, read-out: Activity; in short: as §1
MDA-MB-435 = test: Cytotoxicity against human MDA-MB-435 cells assessed as cell growth at 10 uM after 48 hrs by SRB assay relative to control; settings: MDA-MB-435, 48 h, read-out: Activity
OVCAR-8 = test: Cytotoxicity against human OVCAR8 cells assessed as cell growth at 10 uM after 48 hrs by SRB assay relative to control; settings: OVCAR-8, 48 h, read-out: Activity
786-0 = test: Cytotoxicity against human 786-0 cells assessed as cell growth at 10 uM after 48 hrs by SRB assay relative to control; settings: 786-0, 48 h, read-out: Activity; in short: as §1
RPMI-8226 = test: Cytotoxicity against human RPMI8226 cells assessed as cell growth at 10 uM after 48 hrs by SRB assay relative to control; settings: RPMI-8226, 48 h, read-out: Activity
Malme-3M = test: Cytotoxicity against human MALME-3M cells assessed as cell growth at 10 uM after 48 hrs by SRB assay relative to control; settings: read-out: Activity; in short: as §1
K562 = test: Cytotoxicity against human K562 cells assessed as cell growth at 10 uM after 48 hrs by SRB assay relative to control; settings: K562, 48 h, read-out: Activity; in short: as §1
UACC-62 = test: Cytotoxicity against human UACC62 cells assessed as cell growth at 10 uM after 48 hrs by SRB assay relative to control; settings: UACC-62, 48 h, read-out: Activity
In short: (§2)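 NCI single-dose primary screen across about 60 human tumour lines. Each line was inoculated and preincubated on microtiter plates, then exposed to one concentration of agent for 48 h. Growth is reported as percent growth (G%) of treated cells versus untreated control cells.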

IGROV-1 = test: Cytotoxicity against human IGROV1 cells assessed as cell growth at 10 uM after 48 hrs by SRB assay relative to control; settings: IGROV-1, 48 h, read-out: Activity; in short: as §1
SF-268 = test: Cytotoxicity against human SF268 cells after 48 hrs by SRB assay; settings: SF-268, 48 h; for TGI: read-out: pTGI (converted)
In short: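 Five-dose screen, 10-fold or ½-log dilutions, compound stock in DMSO. Cells were in RPMI 1640 with 5% FBS and 2 mM glutamine at 5000–40,000 cells/well, preincubated 24 h, 37 °C, 5% CO₂, with a time-zero plate TCA-fixed. After 48 h drug exposure, cells were TCA-fixed and stained with 0.4% SRB, read at 515 nm. GI50, TGI and LC50 were derived from time-zero, control and test absorbances.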

HOP-92 = test: Cytotoxicity against human HOP92 cells assessed as cell growth at 10 uM after 48 hrs by SRB assay relative to control; settings: HOP-92, 48 h, read-out: Activity; in short: as §1
OVCAR-3 = test: Cytotoxicity against human OVCAR3 cells assessed as cell growth at 10 uM after 48 hrs by SRB assay relative to control; settings: OVCAR-3, 48 h, read-out: Activity
SW-620 = test: Cytotoxicity against human SW620 cells assessed as cell growth at 10 uM after 48 hrs by SRB assay relative to control; settings: SW-620, 48 h, read-out: Activity; in short: as §2
HL-60(TB) = test: Cytotoxicity against human HL-60(TB) cells assessed as cell growth at 10 uM after 48 hrs by SRB assay relative to control; settings: HL-60, 48 h, read-out: Activity
T47D = test: Cytotoxicity against human T47D cells assessed as cell growth at 10 uM after 48 hrs by SRB assay relative to control; settings: read-out: Activity; in short: as §2
SK-MEL-5 = test: Cytotoxicity against human SK-MEL-5 cells assessed as cell growth at 10 uM after 48 hrs by SRB assay relative to control; settings: SK-MEL-5, 48 h, read-out: Activity
Hs-578T = test: Cytotoxicity against human Hs578T cells assessed as cell growth at 10 uM after 48 hrs by SRB assay relative to control; settings: read-out: Activity; in short: as §1
HCT-15 = test: Cytotoxicity against human HCT15 cells after 48 hrs by SRB assay; settings: HCT-15, 48 h; for TGI: read-out: pTGI (converted)
In short: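 NCI 60-cell five-dose screen. Cells grown in RPMI 1640 with 5% FBS and 2 mM glutamine, plated at 5000–40,000 cells/well, and preincubated 24 h at 37 °C in 5% CO2. Time-zero plates fixed with TCA. Five serial dilutions of DMSO stock added, then 48 h exposure. TCA fixation, 0.4% SRB staining, absorbance read at 515 nm. GI50 from [(Ti−Tz)/(C−Tz)]×100 = 50.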

NCI-H522 = test: Cytotoxicity against human NCI-H522 cells assessed as cell growth at 10 uM after 48 hrs by SRB assay relative to control; settings: NCI-H522, 48 h, read-out: Activity
NCI-H23 = test: Cytotoxicity against human NCI-H23 cells assessed as cell growth at 10 uM after 48 hrs by SRB assay relative to control; settings: NCI-H23, 48 h, read-out: Activity
HT-29 = test: Cytotoxicity against human HT-29 cells assessed as cell growth at 10 uM after 48 hrs by SRB assay relative to control; settings: HT-29, 48 h, read-out: Activity; in short: as §1
SN12C = test: Cytotoxicity against human SN12C cells assessed as cell growth at 10 uM after 48 hrs by SRB assay relative to control; settings: read-out: Activity
UACC-257 = test: Cytotoxicity against human UACC257 cells assessed as cell growth at 10 uM after 48 hrs by SRB assay relative to control; settings: UACC-257, 48 h, read-out: Activity; in short: as §2
CCRF-CEM = test: Cytotoxicity against human CCRF-CEM cells assessed as cell growth at 10 uM after 48 hrs by SRB assay relative to control; settings: read-out: Activity; in short: as §1

SMILES	growth at 10 µM (CAKI-1)	growth at 10 µM (SNB-19)	growth at 10 µM (HOP-62)	growth at 10 µM (COLO 205)	growth at 10 µM (M14)	growth at 10 µM (MDA-MB-435)	growth at 10 µM (OVCAR-8)	growth at 10 µM (786-0)	growth at 10 µM (RPMI-8226)	growth at 10 µM (Malme-3M)	growth at 10 µM (K562)	growth at 10 µM (UACC-62)	growth at 10 µM (IGROV-1)	GI50 (SF-268)	LC50 (SF-268)	TGI (SF-268)	growth at 10 µM (OVCAR-3)	growth at 10 µM (SW-620)	growth at 10 µM (HL-60(TB))	growth at 10 µM (T47D)	further results
CSC1=Nc2c(c(C)c(-c3ccccc3)n2CCCCl)C2=NC(=O)CN12	58%	81%	64%	79%	31%	-31%	88%	78%	51%	83%	19%	37%	48%	8.51 µM	> 100 µM	47.9 µM	85%	44%	27%	72%	growth at 10 µM (BT-549): 61%; growth at 10 µM (HOP-92): 65%; growth at 10 µM (SK-MEL-5): 51%; growth at 10 µM (Hs-578T): 85%; GI50 (HCT-15): 4.07 µM; LC50 (HCT-15): > 100 µM; TGI (HCT-15): 21.4 µM; growth at 10 µM (NCI-H522): 56%; growth at 10 µM (NCI-H23): 78%; growth at 10 µM (HT-29): 23%; growth at 10 µM (SN12C): 86%; growth at 10 µM (UACC-257): 84%; growth at 10 µM (CCRF-CEM): 52%
CSC1=Nc2c(c(C)c(-c3ccccc3)n2CCCN2CCCCC2)C2=NC(=O)CC(C)N12 (centres undefined)	67%	20%	82%	-87%	60%	26%	45%	80%	-51%	57%	12%	54%	23%	3.39 µM	45.7 µM	14.1 µM	24%	62%	-33%	-2%	growth at 10 µM (SK-MEL-5): 10%; growth at 10 µM (Hs-578T): 11%; GI50 (HCT-15): 4.47 µM; LC50 (HCT-15): > 100 µM; TGI (HCT-15): 28.2 µM; growth at 10 µM (NCI-H522): 36%; growth at 10 µM (NCI-H23): 63%; growth at 10 µM (HT-29): 21%; growth at 10 µM (SN12C): 45%; growth at 10 µM (UACC-257): 41%; growth at 10 µM (CCRF-CEM): 21%
